Results from different studies.
Each line is one published result; the experiments were not run side by side.
Target: Serine/threonine-protein kinase ICK (CILK1, Homo sapiens, UniProt Q9UPZ9)
Sequence (Q9UPZ9 1-632, as in one of the studies): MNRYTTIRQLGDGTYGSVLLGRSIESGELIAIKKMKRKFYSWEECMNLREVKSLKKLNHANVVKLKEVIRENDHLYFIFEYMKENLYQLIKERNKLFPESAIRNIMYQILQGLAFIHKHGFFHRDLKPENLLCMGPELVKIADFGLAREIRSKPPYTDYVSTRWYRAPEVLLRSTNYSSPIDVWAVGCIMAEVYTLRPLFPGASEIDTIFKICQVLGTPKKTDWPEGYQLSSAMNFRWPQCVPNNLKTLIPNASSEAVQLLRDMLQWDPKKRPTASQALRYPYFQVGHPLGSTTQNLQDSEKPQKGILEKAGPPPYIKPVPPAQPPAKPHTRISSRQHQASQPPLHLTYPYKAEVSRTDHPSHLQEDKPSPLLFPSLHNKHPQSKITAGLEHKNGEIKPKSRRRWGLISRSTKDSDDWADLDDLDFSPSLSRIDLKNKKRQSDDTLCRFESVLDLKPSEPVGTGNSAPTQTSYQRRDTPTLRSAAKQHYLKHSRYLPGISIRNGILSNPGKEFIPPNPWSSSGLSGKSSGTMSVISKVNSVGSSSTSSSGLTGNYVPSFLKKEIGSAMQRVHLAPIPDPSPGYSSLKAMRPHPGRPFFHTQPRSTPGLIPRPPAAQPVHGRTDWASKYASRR

| Compound | test | setting | quantity | result |
| --- | --- | --- | --- | --- |
| O=C(Nc1cnn(-c2csc(C(=O)NC3COC3)c2)c1)Nc1c(F)cccc1Cl | enzyme activity, inhibitor | 5 µM | remaining activity | 96.6% |
| CC(C)(O)[C@H]1CC[C@H](Nc2ccc3ncc(-c4cccc(C(F)(F)F)c4)n3n2)CC1 | enzyme activity, inhibitor | 1 µM | remaining activity | 86% |
| Cc1ccc(C(=O)Nc2ccc(CN3CCN(C)CC3)c(C(F)(F)F)c2)cc1C#Cc1cnc2cccnn12 | enzyme activity | 23.5 nM | remaining activity | 96% |
| Nc1ncnc2occ(-c3ccc(NC(=O)Nc4cc(C(F)(F)F)ccc4F)cc3)c12 | cell-free assay | 20 µM | remaining signal | 12% |
| CN1CC(Oc2cnc(C#N)cc2-c2ccn3nc(NC(=O)C4CC4)cc3c2)C1 | enzyme activity, inhibitor | 1 µM | inhibition | -20% |
| O=C1NC(c2ccccn2)Sc2ccccc21 (stereo not drawn) | cell-free assay, competition with immobilised ligand | 1 µM | remaining binding | 86% |
| Cc1sc(C(=O)NC2COC2)cc1-n1cc(NC(=O)Nc2c(F)cccc2Cl)cn1 | enzyme activity, inhibitor | 10 µM | remaining activity | 100% |
| Cc1ccc(C(=O)NCc2ccsc2)cc1C#Cc1cn(C(C)C)c2ncnc(N)c12 | enzyme activity, inhibitor | 1 µM | activity vs control | 103% |
| CO[C@@H](C)c1c(Nc2ccc([C@H](N(C)C(=O)C3CCS(=O)(=O)CC3)C(F)(F)F)cc2)cnc2cc(Cl)nn12 | cell-free assay, competition with immobilised ligand | 1 µM | remaining binding | 70% |
